The full list was thinned out, with hits kept by preference.
T cruzi growth-1 – blocks T. cruzi growth in NIH3T3 culture | T. cruzi beta-gal in NIH3T3, GalScreen luminescence, 90 h | inhibition, % at 8.34 µM | 77,000 compounds, 5.9% hits;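 active = mean inhibition above about 93%, with at least 55% of replicates each passing it, limit read from the data, passing the limit was not always enough; inconclusive = only one of those two conditions holds; inactive = neither condition holds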
IDH1 R132H inh – inhibitors of human IDH1 R132H; O75874; IDH1 R132H reductase, diaphorase/resazurin fluorescence, 60 min; inhibition, % at 10 µM; 70,000 compounds, 0.18% hits; AID 624101; in the data active = inhibition above about 34%; inconclusive = no clear call, values can overlap the other calls; inactive = below about 11%;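 note: 0% = DMSO and 100% = no enzyme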
GASC1 inh – blocks human GASC-1 (KDM4C) demethylase activity. Q9H3R0. GST-KDM4C 2-372, H3K9me3 peptide, LANCE TR-FRET. AID 720574. 96,000 compounds, 0.15% hits. inhibition, % at 12.5 µM;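 active = mean replicate inhibition above about 25%, with at least 55% of replicates also reaching it, limit read from the data, passing the limit was not always enough; inconclusive = only one of those two conditions met; inactive = neither condition met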
Target sequence (Q9H3R0 2-372 limits assumed): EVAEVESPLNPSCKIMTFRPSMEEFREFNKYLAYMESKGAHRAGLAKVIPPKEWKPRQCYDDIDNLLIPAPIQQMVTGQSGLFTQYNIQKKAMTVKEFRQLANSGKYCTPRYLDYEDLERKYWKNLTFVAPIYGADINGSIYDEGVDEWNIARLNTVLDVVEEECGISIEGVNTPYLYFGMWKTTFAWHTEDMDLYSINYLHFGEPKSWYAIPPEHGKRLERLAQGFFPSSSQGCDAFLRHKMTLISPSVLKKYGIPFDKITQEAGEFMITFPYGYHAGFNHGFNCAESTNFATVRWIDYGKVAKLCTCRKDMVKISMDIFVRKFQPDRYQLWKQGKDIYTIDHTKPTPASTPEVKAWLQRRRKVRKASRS
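System: N-terminal GST-fused human GASC-1 (KDM4C) fragment, residues 2-372 / Amount: 10 nM GST-KDM4C in enzyme reaction / Also added: H3K9me3 peptide with Fe(II)/2OG / Times: 30 min demethylation and 1 h detection at room temperature / Signal: LANCE TR-FRET / Read-out basis: Fall in 671/618 emission ratio as inhibition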
T cruzi growth-2 – blocks T. cruzi growth in NIH3T3 host cells; T. cruzi beta-gal in NIH3T3, GalScreen luminescence, 90 h; shares compounds with T cruzi growth-1; inhibition, % at 8.35 µM; 5,600 compounds, 72% hits;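 active = mean replicate inhibition above about 95% and at least 55% of replicates individually reaching it, limit read from the data; inconclusive = only one of the two criteria is met; inactive = neither criterion is met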
T cruzi growth-3 – blocks T. cruzi growth in NIH3T3 host cells. AID 651740. shares compounds with T cruzi growth-1. 5,600 compounds, 21% hits. T. cruzi beta-gal in NIH3T3, GalScreen luminescence, 90 h. inhibition, % at 2.09 µM;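 active = mean inhibition above about 95%, with at least 55% of replicates also reaching it, limit read from the data; inconclusive = meets just one of the two conditions; inactive = meets neither condition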;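 note: plate controls were neutral control median for no effect and positive control median for full effect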
3T3 cytotox – cytotoxicity in mouse NIH/3T3 fibroblasts; shares compounds with T cruzi growth-1; NIH/3T3 viability, CellTiter-Glo ATP luminescence, 90 h; cytotoxicity (signal decrease), % at 8.35 µM; 5,600 compounds, 14% hits; AID 651742;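 active = mean signal decrease across replicates above about 35% based on untreated-well scatter, with enough replicates individually passing, limit read from the data; inconclusive = no rule stated though some were filed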;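 note: 0% = median of neutral control wells and 100% = median of positive control wells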
3T3 cytotox 2 – cytotoxicity in mouse NIH/3T3 fibroblasts. shares compounds with T cruzi growth-1. NIH/3T3 viability, CellTiter-Glo ATP luminescence, 90 h. inhibition, % at 24.9 µM. 5,600 compounds, 56% hits;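 active = mean loss of cell viability signal at or above a set limit, and enough replicates individually reaching it; inconclusive = meets only the mean limit or only the replicate share; inactive = meets neither condition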;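 note: 0% = median of neutral control wells and 100% = median of positive control wells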
* marks the source's active call; other numbers are inactive results; ? = inconclusive; . = not tested or not shown; ! = not confirmed by another sample.

SMILES	T cruzi growth-1	IDH1 R132H inh	GASC1 inh	T cruzi growth-2	T cruzi growth-3	3T3 cytotox	3T3 cytotox 2
COc1ccc(-c2nnc(SCC(=O)Nc3ccc4cn[nH]c4c3)n2-c2ccc(Cl)cc2)cc1	.	2	.	.	.	.	.
COc1ccc(-c2ccc3c(c2)[C@@H]2[C@@H](CCN2C(=O)c2ccc4c(c2)OCO4)[C@@H](CO)N3C)cc1	100*	.	-2	105*	100*	22	19
COc1ccc(-c2ccc([C@@H]3[C@@H](C#N)N(C(=O)NC4CCCCC4)[C@H]3CO)cc2)cc1	93	.	-1	.	.	.	.
COc1cccc(S(=O)(=O)N2CCCCN3[C@H](C2)[C@H](c2ccc(-c4cccnc4)cc2)[C@@H]3CO)c1	105*	.	-1	103*	88	4	6
CCC(=O)N(C)C[C@@H]1Oc2cc(Br)ccc2S(=O)(=O)N([C@@H](C)CO)C[C@H]1C	.	1	3	.	.	.	.
C[C@@H]1CN([C@H](C)CO)C(=O)Cc2cc(NC(=O)Cc3cn(C)c4ccccc34)ccc2O[C@@H]1CN(C)Cc1ccccc1	100*	.	7	104*	46	14	40*
COc1ccc(CN(C)C[C@H]2OCCCC[C@@H](C)Oc3ccc(NC(=O)NC(C)C)cc3C(=O)N([C@@H](C)CO)C[C@@H]2C)cc1	46	.	-3	.	.	.	.
Cc1ccc(-n2nc3ccc(NC(=O)COc4cccc(C)c4)cc3n2)cc1	.	0	.	.	.	.	.
C/C=C/c1ccc([C@H]2[C@H]3CN(S(=O)(=O)c4cccs4)CCCCN3[C@H]2CO)cc1	106*	.	0	106*	62	8	61*
C[C@@H]1CCCCO[C@@H](CN(C)C(=O)CCC(F)(F)F)[C@@H](C)CN([C@H](C)CO)C(=O)c2cc(NS(=O)(=O)c3ccc(Cl)cc3)ccc2O1	85	.	-1	.	.	.	.
Cn1cnc(CCNC(=O)C[C@@H]2CC[C@@H]3[C@H](COC[C@@H](O)CN3C(=O)Nc3ccc(F)cc3)O2)c1	16	.	1	.	.	.	.
CC(=O)Nc1ccc(NC(=O)CN(c2ccc(Br)c(C)c2)S(C)(=O)=O)cc1	.	0	.	.	.	.	.
C/C=C/c1ccc2c(c1)O[C@@H](CN(C)S(=O)(=O)c1ccc(C)cc1)[C@@H](C)CN([C@@H](C)CO)S2(=O)=O	98*	-10	-1	108*	88	16	43*
C[C@@H]1CCCCO[C@@H](CN(C)CC2CCCCC2)[C@@H](C)CN([C@H](C)CO)C(=O)c2cc(NC(=O)Nc3ccc(C(F)(F)F)cc3)ccc2O1	102	.	0	.	.	.	.
C[C@@H]1CCCCO[C@@H](CN(C)Cc2ccc(C(=O)O)cc2)[C@@H](C)CN([C@H](C)CO)C(=O)c2cc(N(C)C)ccc2O1	50	.	4	.	.	.	.
C[C@H]1CN([C@@H](C)CO)S(=O)(=O)c2ccc(C#Cc3ccccn3)cc2O[C@@H]1CN(C)Cc1ccccc1	75	0	-24	.	.	.	.
C[C@@H]1CCCCO[C@H](CN(C)CC2CCCCC2)[C@@H](C)CN([C@H](C)CO)C(=O)c2cc(NC(=O)Nc3cccc4ccccc34)ccc2O1	104	.	-1	.	.	.	.
COc1ccc(NC(=O)C(C)NS(=O)(=O)c2ccc(F)cc2)cc1Cl (stereo not given)	.	0	.	.	.	.	.
CO[C@H](CN(C)S(=O)(=O)c1ccc(Cl)cc1)[C@@H](C)CN(Cc1ccccc1Cl)[C@@H](C)CO	94	0	-1	.	.	.	.
C[C@@H]1CN([C@@H](C)CO)C(=O)c2cc(C#CCN(C)C)cnc2O[C@@H]1CN(C)Cc1ccc(C(=O)O)cc1	109*	0	7	?	22	-15	1
O=C(CCN1C(=O)C2C3C=CC(C4CC34)C2C1=O)Nc1ccc(F)cc1 (stereo not given)	.	0	.	.	.	.	.
Cc1ccccc1-c1nc2cc(NC(=O)COc3ccc(Br)cc3)ccc2o1	.	0	.	.	.	.	.
C[C@H](CO)N1C[C@H](C)[C@@H](CN(C)C(=O)Nc2cccc3ccccc23)OCCCC[C@H](C)Oc2ccc(NS(=O)(=O)c3cccs3)cc2C1=O	102*	.	-2	106*	56	-20	-24
C[C@H]1CCCCO[C@@H](CN(C)S(=O)(=O)c2ccc(Cl)cc2)[C@@H](C)CN([C@@H](C)CO)C(=O)c2cc(NS(=O)(=O)c3ccc(F)cc3)ccc2O1	102*	0	12	105*	110*	-4	-14
COCCNC(=O)C[C@H]1C[C@H]2c3cc(NC(=O)Nc4ccc(C(F)(F)F)cc4)ccc3O[C@H]2[C@H](CO)O1	57	0	1	.	.	.	.
SMILES	T cruzi growth-1	IDH1 R132H inh	GASC1 inh	T cruzi growth-2	T cruzi growth-3	3T3 cytotox	3T3 cytotox 2
COc1ccc(NC(=O)Nc2ccc3c(c2)C(=O)N([C@H](C)CO)C[C@H](C)[C@H](CN(C)Cc2ccc(Cl)c(Cl)c2)OCCCC[C@@H](C)O3)cc1	121*	.	-2	104*	107*	6	-1
Cc1nnc(SCc2nc(N)nc(Nc3ccc4ccccc4c3)n2)s1	.	0	.	.	.	.	.
CC(C)NC(=O)N(C)C[C@H]1Oc2cc(C#Cc3cccc(F)c3)ccc2S(=O)(=O)N([C@@H](C)CO)C[C@@H]1C	116*	0	-2	99*	59	22	45*
Cc1ccc(Cl)cc1NC(=O)CSc1cc(C)c2cccc(C)c2n1	.	0	.	.	.	.	.
CN1c2ccc(-c3cccc(F)c3)cc2[C@H]2[C@H](CCN2C(=O)C2CC2)[C@H]1CO	66	.	-2	.	.	.	.
O=C(C[C@@H]1CC[C@@H]2[C@H](COC[C@@H](O)CN2Cc2cccc(Cl)c2)O1)NCC1CCCCC1	125*	.	0	?	30	7	3
CCCC#Cc1ccc([C@H]2[C@H](CO)N3CCCCN(CC4CCOCC4)C[C@@H]23)cc1	129*	.	1	87	47	16	77*
COc1ccc(C(NC(=O)c2ccccc2)c2ccc3cccnc3c2O)c(OC)c1 (stereo not given)	.	1	.	.	.	.	.
COc1ccccc1-n1nnnc1SCC(=O)Nc1cc(OC)c(OC)c(OC)c1	.	0	.	.	.	.	.
CCOC(=O)C1CCCN(S(=O)(=O)c2ccc(Cl)c(Cl)c2OC)C1 (stereo not given)	.	0	.	.	.	.	.
C[C@@H]1CCCCO[C@@H](CN(C)C(=O)Nc2ccc(C(F)(F)F)cc2)[C@@H](C)CN([C@H](C)CO)C(=O)c2cc(NC(=O)Nc3ccc(F)cc3)ccc2O1	.	-1	-1	.	.	.	.
C[C@@H]1CN([C@@H](C)CO)S(=O)(=O)c2ccc(C#CC(C)(C)O)cc2O[C@@H]1CN(C)Cc1ccncc1	7	7	-1	.	.	.	.
Cn1c(SCC(=O)c2ccc(F)cc2)nnc1-c1cccc([N+](=O)[O-])c1	.	0	.	.	.	.	.
COc1ccc(NC(=O)C(C)N(c2ccc(Cl)cc2)S(C)(=O)=O)cc1OC (stereo not given)	.	0	.	.	.	.	.
C[C@@H]1CN([C@@H](C)CO)S(=O)(=O)c2ccc(C3=CCCCC3)cc2O[C@@H]1CN(C)CC1CC1	51	-3	0	.	.	.	.

Screening results as filed in PubChem BioAssay.
